Measured values taken from ChEMBL document CHEMBL1156469 (2007).
Activity calls are given as the source filed them. No cut-off for these calls is given here.

Assays:
Osteoblast [1] = experiment: Effect on procollagen 6 alpha 1 gene expression in rat primary osteoblast cells assessed as expression ratio of treated to untreated control by microarray analysis; type: functional
Procedure, shortened: (§1)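 Resveratrol-treated and vehicle-treated primary osteoblasts were profiled on a mouse osteogenesis-focused cDNA array (GEArray Q series) built to track gene expression during osteogenic differentiation. Each gene's signal in treated cells was expressed as a ratio to untreated control.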

Osteoblast [2] = experiment: Effect on procollagen 4 alpha 4 gene expression in rat primary osteoblast cells assessed as expression ratio of treated to untreated control by microarray analysis; type: functional; procedure, shortened: as §1
Osteoblast [3] = experiment: Effect on MAD homolog 4 gene expression in rat primary osteoblast cells assessed as expression ratio of treated to untreated control by microarray analysis; type: functional
Osteoblast [4] = experiment: Increase in BMP2 mRNA levels in rat primary osteoblast cells at 1 uM by RT-PCR method; type: functional, cell-based
Procedure, shortened: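 Cells treated with 1 μm for 48 h; BMP-2 mRNA measured by quantitative real-time RT-PCR (SYBR Green, 0.5 μm each primer, 4 mm MgCl2, fluorescence read at 82 °C) and normalized.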

[5] = target: Proto-oncogene tyrosine-protein kinase Src (Mus musculus) (UniProt P05480); experiment: Reversal of increase in Src kinase phosphorylation in mouse MC3T3-E1 cells at 1 uM in presence of PP2; type: cell-based
Procedure, shortened: (§2)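 Src phosphorylation, ERα nuclear translocation and BMP-2 protein analysed by Western blot with ECL detection. Three independent experiments.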

Osteoblast [6] = experiment: Inhibition of antiapoptotic activity in rat primary osteoblast cells at 1 uM after 48 hrs in presence of BMP2-specific neutralizing antibody; type: functional, cell-based
Osteoblast [7] = experiment: Effect on epidermal growth factor gene expression in rat primary osteoblast cells assessed as expression ratio of treated to untreated control by microarray analysis; type: functional
[8] = Reversal of induction in BMP2 expression in mouse MC3T3-E1 cells transfected with dominant-negative mutant Src expression vector at 1 uM by Western blot; type: functional, cell-based; procedure, shortened: as §2
Osteoblast [9] = experiment: Effect on transforming growth factor beta 3 gene expression in rat primary osteoblast cells assessed as expression ratio of treated to untreated control by microarray analysis; type: functional; procedure, shortened: as §1
MC3T3-E1 [10] = experiment: Inhibition of TNF-alpha-induced apoptosis in mouse MC3T3-E1 cells after 24 hrs by flow cytometry; type: functional, cell-based
Procedure, shortened: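 Cells washed in PBS, held 30 min in 0.5% Triton X-100/PBS/0.05% RNase A, then propidium iodide (50 μg/ml) added and kept on ice 15–30 min. Apoptosis is the hypodiploid fraction below the G0/G1 peak, by flow cytometry. Run in triplicate and repeated on three occasions.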

[11] = Reversal of increase in BMP2 expression in mouse MC3T3-E1 cells expressing pBMP2/mSp1 mutant at 1 uM after 4 hrs by luciferase method; type: functional, cell-based
Rattus norvegicus [12] = experiment: Increase in serum BMP2 levels in orally dosed ovariectomized Wistar rat after 10 weeks by ELISA relative to sham operated control; type: functional, organism-based
Procedure, shortened: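 Ovariectomized rats given indicated doses or estrogen by oral feeding; serum BMP-2 by ELISA 10 weeks after surgery; compared with sham-operated group; n = 8/group, means ± S.D.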

MC3T3-E1 [13] = experiment: Increase in BMP2 expression in mouse MC3T3-E1 cells expressing pBMP2delta2 mutant at 1 uM after 4 hrs by luciferase method relative to control; type: functional, cell-based
Procedure, shortened: (§3)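 MC3T3-E1 cells transfected with BMP-2 promoter–luciferase constructs (full promoter or deletions), treated with 1 μm or vehicle for 4 h; Dual-Luciferase assay; means ± S.D.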

MG-63 [14] = experiment: Increase in osteopontin mRNA levels in human MG63 cells at 1 uM after 72 hrs by RT-PCR; type: functional, cell-based
Procedure, shortened: (§4)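 Cells treated with 1 μm for 72 h; osteocalcin and osteopontin mRNA by RT-PCR, 30 cycles (95/52/72 °C, 1 min each), ethidium bromide–stained agarose gels; repeated at least twice from at least two cDNA preparations.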

MC3T3-E1 [15] = experiment: Increase in BMP2 expression in mouse MC3T3-E1 cells expressing pBMP2delta1 mutant at 1 uM after 4 hrs by luciferase method relative to control; type: functional, cell-based; procedure, shortened: as §3
MDA-MB-231 = experiment: Antitumor activity against human MDA-MB-231 cells xenografted in SCID mouse orthotropic model assessed as inhibition of 17beta estradiol-induced tumor formation at 10 mg/kg for 2 days; type: functional; set-up: scale not given: the % may be the effect or the level left
Procedure, shortened: (§5)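 Tumor cells were inoculated orthotopically into the mammary fat pad of 6-week-old female SCID mice. […] Tumor volume was calculated as LW2/2. Tumor formation was scored as mice with tumors per total (20 per group), and tumor weight as mean ± S.D. Groups were compared by one-way ANOVA with LSD post-hoc comparisons.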

MC3T3-E1 [16] = experiment: Increase in BMP2 expression in mouse MC3T3-E1 cells expressing pBMP2delta3 mutant at 1 uM after 4 hrs by luciferase method relative to control; type: functional, cell-based; procedure, shortened: as §3
Osteoblast [17] = experiment: Effect on insulin-like growth factor 1 gene expression in rat primary osteoblast cells assessed as expression ratio of treated to untreated control by microarray analysis; type: functional; procedure, shortened: as §1
MG-63 [18] = experiment: Increase in proliferation of human MG63 cells at 0.1 to 10 uM after 24 hr by flow cytometry; type: functional, cell-based
Osteoblast [19] = experiment: Effect on alkaline phosphatase 2 gene expression in rat primary osteoblast cells assessed as expression ratio of treated to untreated control by microarray analysis; type: functional
Rattus norvegicus [20] = experiment: Increase in serum ALP activity in ovariectomized Wistar rat dosed orally after 10 weeks; type: functional, organism-based
Procedure, shortened: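 Female Wistar rats sham-operated or ovariectomized, fed compound orally every 2 days at indicated doses; femur/tibia BMD by DEXA under ketamine (87 mg/kg)/xylazine (13 mg/kg) anesthesia and serum ALP measured 10 weeks after surgery; n = 8/group, means ± S.D.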

MC3T3-E1 [21] = experiment: Increase in osteocalcin mRNA levels in mouse MC3T3-E1 cells at 1 uM after 72 hrs by RT-PCR; type: functional, cell-based; procedure, shortened: as §4
Osteoblast [22] = experiment: Effect on FMS-like tyrosine kinase 1 gene expression in rat primary osteoblast cells assessed as expression ratio of treated to untreated control by microarray analysis; type: functional
MC3T3-E1 [23] = experiment: Increase in proliferation of mouse MC3T3-E1 cells assessed as fraction of cells in S phase at 0.1 to 10 uM after 24 hr by flow cytometry; type: functional, cell-based
[24] = Reversal of increase in pBMP2 expression in mouse MC3T3-E1 cells expressing small interfering RNA for FOXA1 protein at 1 uM by luciferase method; type: functional, cell-based
MC3T3-E1 [25] = experiment: Reversal of increase in ER.DNA complex in mouse MC3T3-E1 cells expressing small interfering RNA for FOXA1 protein at 1 uM by RT-PCR; type: functional, cell-based
MCF7 = experiment: Antitumor activity against human MCF7 cells xenografted in SCID mouse orthotropic model assessed as inhibition of 17beta estradiol-induced tumor weight at 10 mg/kg for 2 days; type: functional; set-up: scale not given: the % may be the effect or the level left; procedure, shortened: as §5
Osteoblast [26] = experiment: Effect on MAD homolog 6 gene expression in rat primary osteoblast cells assessed as expression ratio of treated to untreated control by microarray analysis; type: functional
[27] = target: Forkhead box protein O3 (Homo sapiens) (UniProt O43524); experiment: Reversal of induction of FOXO3a activity in human MDA-MB-231 cells transfected with FOXO3a-specific small interfering RNA; type: cell-based
Chain of Forkhead box protein O3 (Homo sapiens) (O43524 whole entry): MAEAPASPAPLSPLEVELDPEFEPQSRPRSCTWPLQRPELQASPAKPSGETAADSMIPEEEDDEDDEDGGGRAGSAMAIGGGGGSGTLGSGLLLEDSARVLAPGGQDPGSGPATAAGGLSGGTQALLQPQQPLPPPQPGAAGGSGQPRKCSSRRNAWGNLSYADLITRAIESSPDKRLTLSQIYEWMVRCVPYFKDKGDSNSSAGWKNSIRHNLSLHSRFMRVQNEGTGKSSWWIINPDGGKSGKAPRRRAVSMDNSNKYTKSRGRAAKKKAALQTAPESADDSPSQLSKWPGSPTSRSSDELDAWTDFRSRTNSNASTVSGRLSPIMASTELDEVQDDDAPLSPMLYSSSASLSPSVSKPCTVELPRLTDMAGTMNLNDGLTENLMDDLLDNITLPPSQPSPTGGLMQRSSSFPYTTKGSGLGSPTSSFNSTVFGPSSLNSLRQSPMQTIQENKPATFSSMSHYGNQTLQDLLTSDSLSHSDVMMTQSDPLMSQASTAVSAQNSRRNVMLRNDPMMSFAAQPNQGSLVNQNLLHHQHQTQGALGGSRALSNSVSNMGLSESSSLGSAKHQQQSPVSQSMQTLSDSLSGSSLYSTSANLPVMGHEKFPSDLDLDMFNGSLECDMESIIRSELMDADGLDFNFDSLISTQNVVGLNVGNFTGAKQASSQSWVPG

Chain of Proto-oncogene tyrosine-protein kinase Src (Mus musculus) (P05480 2-535 limits assumed): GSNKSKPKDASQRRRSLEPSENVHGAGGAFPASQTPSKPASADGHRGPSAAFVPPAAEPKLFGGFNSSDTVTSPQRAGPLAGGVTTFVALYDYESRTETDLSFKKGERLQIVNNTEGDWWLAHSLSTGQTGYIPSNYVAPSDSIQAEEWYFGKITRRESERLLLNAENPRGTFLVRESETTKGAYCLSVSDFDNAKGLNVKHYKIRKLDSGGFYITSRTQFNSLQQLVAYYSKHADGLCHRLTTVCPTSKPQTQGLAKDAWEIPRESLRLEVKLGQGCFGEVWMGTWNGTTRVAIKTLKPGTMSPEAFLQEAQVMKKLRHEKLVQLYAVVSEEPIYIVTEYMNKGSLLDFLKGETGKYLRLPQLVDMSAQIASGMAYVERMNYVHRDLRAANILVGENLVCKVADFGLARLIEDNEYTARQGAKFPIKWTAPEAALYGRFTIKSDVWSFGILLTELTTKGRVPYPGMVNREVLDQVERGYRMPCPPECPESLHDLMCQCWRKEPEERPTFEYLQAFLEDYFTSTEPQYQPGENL

Oc1ccc(/C=C/c2cc(O)cc(O)c2)cc1 [RESVERATROL]
Ratio (Osteoblast [1]): 2.35 | Ratio (Osteoblast [2]): 4.98 | Ratio (Osteoblast [3]): 2.63 | Activity (Osteoblast [4]): Active | Activity [5]: Active | Activity (Osteoblast [6]): Active | Ratio (Osteoblast [7]): 0.55 | Activity [8]: Active | Ratio (Osteoblast [9]): 2.56 | Activity (MC3T3-E1 [10]): Active | Activity [11]: inactive | Activity (Rattus norvegicus [12]): Active | Activity (MC3T3-E1 [13]): inactive | Activity (MG-63 [14]): Active | Activity (MC3T3-E1 [15]): Active | Activity (MDA-MB-231): 85% | Activity (MC3T3-E1 [16]): inactive | Ratio (Osteoblast [17]): 4.54 | Activity (MG-63 [18]): Active | Ratio (Osteoblast [19]): 8.63 | Activity (Rattus norvegicus [20]): Dose-dependent effect | Activity (MC3T3-E1 [21]): Active | Ratio (Osteoblast [22]): 0.41 | Activity (MC3T3-E1 [23]): Active | Activity [24]: Active | Activity (MC3T3-E1 [25]): Active | Activity (MCF7): 54.6% | Ratio (Osteoblast [26]): 0.38 | Activity [27]: Active
